Measurements as given in ChEMBL document CHEMBL1131222, “Novel thieno[2,3-d][1,3]oxazin-4-ones as inhibitors of human leukocyte elastase” (J Med Chem, 1998).

Legend:
Neutrophil elastase [1] = biological target: T1, Neutrophil elastase (Homo sapiens, UniProt P08246); assay: Negative logarithm of steady state constant Ki for enzyme-inhibitor complex Human Leukocyte Elastase inhibition
T1 sequence (P08246 whole entry): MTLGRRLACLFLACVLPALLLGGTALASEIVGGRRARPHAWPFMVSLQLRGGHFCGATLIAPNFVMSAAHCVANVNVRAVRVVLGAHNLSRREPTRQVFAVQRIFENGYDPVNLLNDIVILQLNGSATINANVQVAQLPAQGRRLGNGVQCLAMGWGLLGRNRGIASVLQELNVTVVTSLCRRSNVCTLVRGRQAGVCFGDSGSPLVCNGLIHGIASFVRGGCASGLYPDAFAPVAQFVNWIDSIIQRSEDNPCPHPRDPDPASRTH
Summary of the method: (§1)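 Progress-curve assay at 25 °C with HLE purified from human leukocytes, in 50 mM sodium phosphate, 500 mM NaCl, pH 7.8. Substrate was MeOSuc-Ala-Ala-Pro-Val-pNA (200 μM final, 405 nm, 30–75 min) or, for a few inhibitors, Suc-Ala-Ala-Pro-Val-AMC (125 μM final, ex 340/em 460 nm, 4–5 min). […] Curves were fitted by slow-binding kinetics (k_obs = k_on'[I] + k_off).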

[2] = Alkaline hydrolysis rate (k-OH); format: ADME
Summary of the method: (§2)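 Thienooxazinone loss followed spectrophotometrically at a fixed wavelength (330–355 nm) in 50 mM CAPS, pH 10.5 or 11.5, 25 °C. Final inhibitor concentration 10–25 μM, 5% final DMSO. Curves analysed as first-order reactions. For some compounds at pH 10.5, reverse-phase HPLC aliquots were taken every 3 h over 24 h, with peak areas at 240 nm fitted to a first-order equation.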

Neutrophil elastase [3] = biological target: T1, Neutrophil elastase; assay: Steady state inhibition constant for Human Leukocyte Elastase inhibition; summary of the method: as §1
[4] = Alkaline hydrolysis rate (logk-OH); format: ADME; settings: 50 mM CAPS, pH 10.5 or 11.5, 25 °C; summary of the method: as §2
[5] = biological target: T2, Neutrophil elastase (Homo sapiens) (UniProt P08246)
T2 sequence (whole entry): T1 sequence (P08246 whole entry)

[6] = biological target: T2, Neutrophil elastase (Homo sapiens); assay: Second order rate constant for enzyme-inhibitor complex Human Leukocyte Elastase inhibition was determined; summary of the method: as §1

SMILES	Ki (Neutrophil elastase [1]) [nM]	kOH- [2] [M⁻¹ s⁻¹]	Ki (Neutrophil elastase [3]) [nM]	Log kOH- [4]	koff [5]	kon (10e3* M-1 s-1) [6]	Kon (10e3* M-1 s-1) [6]
CCCOc1nc2sc3c(c2c(=O)o1)CCCC3	1.45	2.75	1.43	0.44			
CCSc1nc2sc3c(c2c(=O)o1)CCCC3	5.75	0.59	5.7	-0.22			
CC(C)Nc1nc2sccc2c(=O)o1	41.7	0.332	41.8	-0.48			
Cc1sc2nc(NC(C)C)oc(=O)c2c1C	75.9	0.073	75.5	-1.14	0.85	1.13	
O=c1oc(N2CCOCC2)nc2sc3c(c12)CCCC3		0.083		-1.08		< 0.8	
CCOc1nc2sc(C)c(C)c2c(=O)o1	10.7	2.82	10.7	0.45			
CCOc1nc2sc3c(c2c(=O)o1)CCCC3	1.35	2.77	1.36	0.44			
CC(C)Nc1nc2sc3c(c2c(=O)o1)CCCC3	145	0.323	145	-0.49			
Cc1sc2nc(OCC(C)C)oc(=O)c2c1C	135	2.55	133	0.41			
Cc1sc2nc(SCc3ccccc3)oc(=O)c2c1C	100	0.69	101	-0.16			
Cc1sc2nc(N(C)C3CCCCC3)oc(=O)c2c1C		0.077		-1.11			< 0.8
O=c1oc(SCc2ccccc2)nc2sc3c(c12)CCCC3	288	0.355	290	-0.45			
CSc1nc2sc(C)c(C)c2c(=O)o1	34.7	1.65	35	0.22			
Cc1sc2nc(N3CCOCC3)oc(=O)c2c1C		0.085		-1.07		< 0.6	
COC(=O)CSc1nc2sc(C)c(C)c2c(=O)o1	240	1.03	238	0.01	1.63	0.685	
CCN(CC)c1nc2sc3c(c2c(=O)o1)CCCC3	16.2	0.025	16.3	-1.59			
CCCOc1nc2sc(C)c(C)c2c(=O)o1	3.98	2.48	4.02	0.39			
CCSc1nc2sc(C)c(C)c2c(=O)o1	2.75	1.27	2.73	0.1			
CCOc1nc2scc(C(C)C)c2c(=O)o1	5.62	2.98	5.61	0.47			
CC(C)COc1nc2sc3c(c2c(=O)o1)CCCC3	51.3	1.83	51	0.26			
CCN(CC)c1nc2sc(C)c(C)c2c(=O)o1		0.023		-1.63		< 0.6	
CN(c1nc2sc3c(c2c(=O)o1)CCCC3)C1CCCCC1						< 0.6	
CSc1nc2sc3c(c2c(=O)o1)CCCC3	5.75	1.63	5.74	0.21	15.6	272	
COC(=O)CSc1nc2sc3c(c2c(=O)o1)CCCC3	17.8	0.92	17.9	-0.04			
